Experimental data taken from article PMC8286830 (Biochemical Journal, 2021).
Entries after “also recorded” stand apart in the source; their conditions may differ.

What was measured:
[1] = Far-UV CD of the substance alone; assay type: physicochemical; details: 20 µM, aqueous solution, 50 mM Tris–HCl, 150 mM KCl pH 7.5, 25°C
Procedure, shortened: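 Synthetic peptide (>90% HPLC purity, mass confirmed by ESI-MS), quantified by ε280 = 5500 M−1 cm−1, at 20 µM. Buffer: 50 mM Tris–HCl, 150 mM KCl pH 7.5, 0.5 mM DTT with 5 mM CaCl2 or EGTA. Spectra 200–250 nm, 0.1 cm cell, 25°C, average of five accumulations, buffer spectrum subtracted.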

C-TgCEN1 [2] = molecular target: T1, C-TgCEN1 (Toxoplasma gondii, UniProt A0A125YHX7); test: Turbidimetry at 340 nm, C-TgCEN1; assay type: physicochemical; details: 20 µM, 1 mM CaCl2, 20 mM KCl pH 7.5, 37°C
Procedure, shortened: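 Recombinant N-domain (1–94) or C-domain (95–169), Ni-affinity purified. A340 followed over time in a 1 cm cuvette. Standard conditions: 20 µM protein, 20 mM Tris–HCl, 20 mM KCl pH 7.5, 1 mM CaCl2, 37°C. Conditions also varied: CaCl2 0–2 mM, temperature 4–45°C, protein 5–50 µM, KCl 0–150 mM, or 600 µM ANS added.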

C-TgCEN1 [3] = molecular target: T1, C-TgCEN1; test: DLS particle size of C-TgCEN1; assay type: physicochemical
Procedure, shortened: (§1)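 Domains produced in E. coli Rosetta: N-domain residues 1–94 and C-domain 95–169. […] 10 µM protein in 20 mM Tris–HCl pH 7.5, 1 mM CaCl2, at selected KCl concentrations or with 600 µM ANS. Samples centrifuged at 21 000 g for ≥30 min; filtered buffers. Hydrodynamic diameter reported as number distribution (633 nm laser, 173°).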

TgCEN1 [4] = test: Turbidimetry at 340 nm, TgCEN1 self-assembly; assay type: physicochemical, Toxoplasma gondii; details: increasing ANS concentrations, 1 mM CaCl2, 20 mM KCl, pH 7.5, 37°C
Procedure, shortened: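 Full-length protein (E. coli Rosetta) at 20 µM in 20 mM Tris–HCl, 20 mM KCl pH 7.5, 37°C, A340 recorded versus time. Run with 1 mM CaCl2, with 1 mM EGTA, or with EGTA added to Ca2+-saturated protein. Ca2+ series 5–2000 µM, read at 25 min versus metal/protein ratio. Also varied: temperature 4–45°C, protein 5–50 µM, KCl 0–150 mM, and 600 µM ANS.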

TgCEN1 [5] = test: DLS particle size of TgCEN1; assay type: physicochemical, Toxoplasma gondii; details: 600 µM ANS, 1 mM CaCl2, 20 mM Tris–HCl, 20 mM KCl pH 7.5, 37°C
N-TgCEN1 = test: DLS particle size of N-TgCEN1; assay type: physicochemical, Toxoplasma gondii; details: 600 µM ANS, 10 µM N-TgCEN1, 1 mM CaCl2
Procedure, shortened: as §1

EoCEN = details: addition of XPC peptide; cited from earlier work
Δ21TgCEN1 [6] = molecular target: T2, Δ21TgCEN1 (Toxoplasma gondii, UniProt A0A125YHX7); test: Turbidimetry at 340 nm, Δ21TgCEN1; assay type: physicochemical; details: 20 µM Δ21TgCEN1 + 50 µM N21, 1 mM CaCl2, 20 mM KCl pH 7.5, 37°C
T2 sequence (A0A125YHX7 22-169): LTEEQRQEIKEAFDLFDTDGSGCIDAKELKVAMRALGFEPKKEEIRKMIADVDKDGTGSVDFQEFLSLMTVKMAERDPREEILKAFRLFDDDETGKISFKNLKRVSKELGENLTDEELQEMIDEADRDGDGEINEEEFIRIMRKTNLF
Procedure, shortened: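 Construct lacking residues 1–21 (E. coli Rosetta) at 20 µM in 20 mM Tris–HCl, 20 mM KCl pH 7.5, 1 mM CaCl2, 37°C. A340 followed over time, before and after adding 50 µM synthetic N-terminal peptide (residues 1–21). Peptide alone with CaCl2 run as a control trace.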

Δ21TgCEN1 [7] = molecular target: T2, Δ21TgCEN1; test: DLS particle size / count rate of Δ21TgCEN1; assay type: physicochemical; details: 50 µM N21, 1 mM CaCl2
Procedure, shortened: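 Recombinant tag-free Δ21TgCEN1 from E. coli Rosetta (Ni affinity, TEV cleavage). For DLS, 10 µM protein in 20 mM Tris–HCl, 20 mM KCl pH 7.5 with 1 mM CaCl2 at 37°C was spun at 21 000 g for ≥30 min, then measured before and after adding 50 µM N21 peptide. Diameter was reported as number distribution. In parallel, A340 turbidity of 20 µM protein was followed over time.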

[8] = Turbidimetry at 340 nm, N21 peptide alone; assay type: physicochemical; details: 1 mM CaCl2, 20 mM Tris–HCl, 20 mM KCl pH 7.5, 37°C, turbidity at 340 nm
Procedure, shortened: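 Synthetic N21 peptide (>90% HPLC purity, mass confirmed by ESI-MS) alone with 1 mM CaCl2 in 20 mM Tris–HCl, 20 mM KCl pH 7.5 at 37°C. Absorbance at 340 nm recorded over time in 1 cm quartz cuvettes.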

[9] = 600 µM ANS, 10 µM C-TgCEN1, 1 mM CaCl2

Compound: C-TgCEN1: C-terminal domain of TgCEN1, 95–169 aa
- far-UV CD conformation alone [1]: well-folded
- turbidity at 340 nm (C-TgCEN1 [2]): no turbidity changes at 340 nm
- particle diameter (C-TgCEN1 [3]; 10 µM, 1 mM CaCl2, 20 mM Tris–HCl, 20 mM KCl pH 7.5): 311 ± 1 nm
- DLS profile vs salt (C-TgCEN1 [3]; 10 µM, selected KCl concentrations, 1 mM CaCl2): only small changes in the DLS profiles

Compound: O=S(=O)(O)c1cccc2cccc(Nc3ccccc3)c12 [ANS, 1-anilino-8-naphthalenesulphonic acid, reference compound]
- TgCEN1 final turbidity at 340 nm with ANS (TgCEN1 [4]): decreased at increasing ANS concentrations; also recorded: only partially quenched the aggregation process
- hydrodynamic diameter of TgCEN1 particles with ANS (TgCEN1 [5]): ~238 nm
- effect of ANS on association of N-TgCEN1 (N-TgCEN1): no effect
- diameter of new species of C-TgCEN1 with ANS (larger) (C-TgCEN1 [3]; [9]): 35 ± 1 nm
- diameter of new species of C-TgCEN1 with ANS (smaller) (C-TgCEN1 [3]; [9]): 7.96 ± 0.01 nm

Compound: XPC peptide: XPC peptide added to centrin from Euplotes octocarinatus (EoCEN), cited ref 43 (NWKLLAKGLLIRERLKR)
- effect on protein aggregates (EoCEN): dissociation of protein aggregates

Compound: 1-MHSRKGASSLPRGRGAGKKTE-21 [N21]
- Δ21TgCEN1 light scattering at 340 nm with N21 (Δ21TgCEN1 [6]): an increase in the light scattering at 340 nm
- DLS count rate of Δ21TgCEN1 with N21 (Δ21TgCEN1 [7]): increase
- Ca^2+-induced aggregation of peptide alone [8]: did not aggregate upon addition of Ca^2+ in solution
